Screening results from PubChem BioAssay.
In the library only some 2.9% were active in any assay of this set; here they are far more common.
HSP90 refold inh – inhibitors of HSP90 luciferase refolding in rabbit reticulocyte lysate. luciferase refolding luminescence, 3 h. inhibition, % at 5.6 µM. 290,000 compounds, 0.91% hits. AID 1789;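 active = inhibition above the screen-wide mean plus 3 SD, computed separately per campaign, cut at about 16% in these data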;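 note: inhibitors lower the luminescence because luciferase stays unfolded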
SENP7 inh – blocks the human protease SENP7 | Q9BQF6 | recombinant SENP7, Z-RLRGG-aminoluciferin luminescence, 40 min | inhibition, % at 5 µM | 330,000 compounds, 1.5% hits | AID 434973;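 active = inhibition above about 50% at the single test dose, limit read from the data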
SENP1 FRET inh – blocks the human SENP1 SUMO protease catalytic domain; 360,000 compounds, 0.21% hits; Q9P0U3; inhibition, % at 10 µM; recombinant SENP1 catalytic domain, CyPet-SUMO1-YPet FRET cleavage;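 active = inhibition at least 30% at 10 µM, raw YFP signal under a set limit, fluorescence ratio 0.5 to 1.5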
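Test system: human SENP1 catalytic domain; medium: Tris pH 8 buffer plus EDTA, NaCl, BME, BSA, NP40, catalase; incubation: 50 min reaction at room temperature; technique: FRET, CFP and YFP emission; controls: no-enzyme low control and enzyme-plus-DMSO high control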
SENP6 block – inhibitors of human SENP6 protease; Q9GZR1; Recombinant SENP6 catalytic domain, aminoluciferin luminescence; inhibition, % at 10 µM; 330,000 compounds, 1.8% hits; AID 2599;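 active = inhibition above about 50% at the single tested dose, limit read from the data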
Target sequence (Q9GZR1 628-1112 limits assumed): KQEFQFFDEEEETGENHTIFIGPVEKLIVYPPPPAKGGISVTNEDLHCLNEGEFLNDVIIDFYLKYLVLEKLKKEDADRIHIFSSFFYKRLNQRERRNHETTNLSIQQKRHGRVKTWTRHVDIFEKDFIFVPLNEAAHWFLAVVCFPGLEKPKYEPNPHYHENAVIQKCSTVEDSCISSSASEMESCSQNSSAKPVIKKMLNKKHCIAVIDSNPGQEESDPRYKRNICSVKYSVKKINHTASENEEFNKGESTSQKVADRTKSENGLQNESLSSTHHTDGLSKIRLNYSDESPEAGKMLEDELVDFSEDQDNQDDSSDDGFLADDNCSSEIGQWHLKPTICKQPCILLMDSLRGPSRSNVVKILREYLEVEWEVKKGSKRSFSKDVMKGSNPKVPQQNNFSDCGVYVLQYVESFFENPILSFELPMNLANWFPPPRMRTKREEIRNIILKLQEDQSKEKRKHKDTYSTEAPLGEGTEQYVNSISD
SENP8 block-1 – inhibitors of human SENP8 protease; 330,000 compounds, 1.2% hits; purified SENP8, Z-RLRGG-aminoluciferin cleavage, luminescence; AID 2540; inhibition, % at 10 µM; in the data active = inhibition above about 50%
SENP8 block-2 – SENP8 (human) protease inhibition; recombinant SENP8, Nedd8 substrate fluorescence; inhibition, % at 20 µM; 360,000 compounds, 0.64% hits; AID 602440; in the data active = inhibition mostly above about 40%, no sharp cut-off; inactive = mostly below about 27%
SENP8 confirm – human SENP8 inhibition, confirmed; shares compounds with SENP7 inh; Recombinant SENP8, Z-RLRGG-aminoluciferin luminescence, 60 min; inhibition, % at 12.5 µM; 6,200 compounds, 40% hits;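 active = mean inhibition across replicates above about 50%, limit read from the data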
SENP6 confirm – human SENP6 inhibition, confirmed; AID 488915; inhibition, % at 12.5 µM; recombinant SENP6, Z-RLRGG-aminoluciferin luminescence; shares compounds with SENP7 inh; 6,200 compounds, 58% hits
SENP7 confirm – human SENP7 inhibition, confirmed | shares compounds with SENP7 inh | recombinant SENP7, Z-RLRGG-aminoluciferin luminescence, 40 min | inhibition, % at 12.5 µM | 6,200 compounds, 69% hits | AID 488917
Casp3 SENP sel – caspase-3 inhibition (SENP selectivity assay) | shares compounds with SENP7 inh | purified caspase-3, Z-DEVD-aminoluciferin luminescence, 60 min | inhibition, % at 12.5 µM | 6,200 compounds, 60% hits;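 active = mean inhibition above about 50%, limit read from the data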
Target sequence (P42574 28-227 limits assumed): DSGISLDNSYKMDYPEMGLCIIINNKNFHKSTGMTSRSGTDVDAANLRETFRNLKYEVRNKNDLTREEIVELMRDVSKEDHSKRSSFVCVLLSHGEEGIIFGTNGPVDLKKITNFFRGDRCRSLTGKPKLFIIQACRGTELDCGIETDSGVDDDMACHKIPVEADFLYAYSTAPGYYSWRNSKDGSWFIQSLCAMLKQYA
Luc interf – interferes with luciferase luminescence in SENP counter-screen. Pre-incubated SENP8/Z-RLRGG-aminoluciferin, luciferase luminescence interference. inhibition, % at 12.5 µM. AID 488919. shares compounds with SENP7 inh. 6,200 compounds, 39% hits;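 active = mean inhibition above about 50% when retested at one dose, limit read from the data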
Hits are given with their value.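 Rule for the calls, unless noted: active = mean inhibition above about 50% in the one-dose retest (limit read from the data); inactive = the rest.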

Screening CC(=O)Nc1ncc(N=Nc2cccc(C(F)(F)F)c2)s1 returned HSP90 refold inh inactive, SENP7 inh inactive, SENP1 FRET inh inactive, SENP6 block inactive, SENP8 block-1 inactive and SENP8 block-2 inactive.
C/C(=N\NC(=O)c1nnn(-c2nonc2N)c1CN(C)c1ccccc1)c1cccnc1 was read as HSP90 refold inh inactive, SENP7 inh inactive, SENP1 FRET inh inactive, SENP6 block inactive, SENP8 block-1 inactive and SENP8 block-2 inactive.
CN(Cc1cccnc1)C(=O)c1cc(COc2ccc3c(c2)CCCC3)on1 was read as HSP90 refold inh inactive, SENP7 inh inactive, SENP1 FRET inh inactive, SENP6 block inactive, SENP8 block-1 inactive and SENP8 block-2 inactive.
Cc1nnc(NCc2ccco2)s1 was read as HSP90 refold inh inactive, SENP7 inh inactive, SENP1 FRET inh inactive, SENP6 block inactive, SENP8 block-1 inactive and SENP8 block-2 inactive.
COc1ccc(-c2nc(-c3ccccn3)no2)cc1 was read as HSP90 refold inh 94, SENP7 inh 100, SENP1 FRET inh inactive, SENP6 block 98, SENP8 block-1 97, SENP8 block-2 inactive, SENP8 confirm inactive, SENP6 confirm 101, SENP7 confirm 104, Casp3 SENP sel 100 and Luc interf 98.
COc1cc(Cn2c(N)c(C#N)c3nc4ccccc4nc32)cc(OC)c1 was read as HSP90 refold inh inactive, SENP7 inh inactive, SENP1 FRET inh inactive, SENP6 block 88, SENP8 block-1 inactive, SENP8 block-2 inactive, SENP8 confirm inactive, SENP6 confirm inactive, SENP7 confirm inactive, Casp3 SENP sel inactive and Luc interf inactive.
For CN(C)c1ccc(/C=N/NC(=O)c2ccc3c(c2)OCO3)cc1 the results were HSP90 refold inh inactive, SENP7 inh inactive, SENP1 FRET inh inactive, SENP6 block inactive, SENP8 block-1 inactive and SENP8 block-2 inactive.
For COc1cccc(CNC(=O)[C@@H]2CCCN2C(=O)[C@@H]2CCCN2C(=O)c2cccc3ccccc23)c1 the results were SENP1 FRET inh inactive and SENP8 block-2 inactive.
Screening CCN(CC)S(=O)(=O)c1ccc(NC(=O)C(C)N(c2ccc(OC)cc2)S(C)(=O)=O)cc1 (stereo not given) returned HSP90 refold inh inactive, SENP7 inh inactive, SENP1 FRET inh inactive, SENP6 block inactive, SENP8 block-1 inactive and SENP8 block-2 inactive.
`NC(=O)CC1Nc2cccc3cccc(c23)NC1=O` (stereo not given) gave HSP90 refold inh inactive, SENP7 inh inactive, SENP1 FRET inh inactive, SENP6 block 91, SENP8 block-1 77, SENP8 block-2 inactive, SENP8 confirm inactive, SENP6 confirm inactive, SENP7 confirm inactive, Casp3 SENP sel inactive and Luc interf inactive.
Screening COc1cc(SC)ccc1C(=O)Nc1ccc(C)cc1C returned HSP90 refold inh inactive, SENP7 inh 70, SENP1 FRET inh inactive, SENP6 block 75, SENP8 block-1 61, SENP8 block-2 inactive, SENP8 confirm inactive, SENP6 confirm inactive, SENP7 confirm inactive, Casp3 SENP sel inactive and Luc interf inactive.
Cc1ccc(/C=N/c2sc3c(c2C#N)CCC3)s1 was read as HSP90 refold inh inactive, SENP7 inh 84, SENP1 FRET inh inactive, SENP6 block 78, SENP8 block-1 inactive, SENP8 block-2 inactive, SENP8 confirm inactive, SENP6 confirm inactive, SENP7 confirm inactive, Casp3 SENP sel inactive and Luc interf inactive.
`N#C/C(=N\Nc1ccc(Cl)c(Cl)c1)C(=O)C1CC1` gave HSP90 refold inh inactive, SENP7 inh 77, SENP1 FRET inh inactive, SENP6 block 96, SENP8 block-1 93, SENP8 block-2 inactive, SENP8 confirm 92, SENP6 confirm 98, SENP7 confirm 100, Casp3 SENP sel 87 and Luc interf inactive.
Screening COc1ccc(C(=O)Nc2ccc3[nH]ncc3c2)cc1 returned HSP90 refold inh inactive, SENP7 inh inactive, SENP1 FRET inh inactive, SENP6 block inactive, SENP8 block-1 inactive and SENP8 block-2 inactive.
Cc1ccc(-n2nc3ccc(N)cc3n2)cc1Cl was read as HSP90 refold inh inactive, SENP7 inh inactive, SENP1 FRET inh inactive, SENP6 block 90, SENP8 block-1 87, SENP8 block-2 inactive, SENP8 confirm inactive, SENP6 confirm 63, SENP7 confirm 76, Casp3 SENP sel 63 and Luc interf inactive.
`COc1cccc(-c2csc(N3CCN(CC(=O)NNC(=O)c4ccc(Br)cc4)CC3)n2)c1` gave HSP90 refold inh inactive, SENP7 inh 101, SENP1 FRET inh inactive, SENP6 block inactive, SENP8 block-1 inactive, SENP8 block-2 inactive, SENP8 confirm inactive, SENP6 confirm inactive, SENP7 confirm inactive, Casp3 SENP sel inactive and Luc interf inactive.
`O=C(Nc1nncs1)c1cc2c(s1)CCC2` gave HSP90 refold inh inactive, SENP7 inh inactive, SENP1 FRET inh inactive, SENP6 block inactive, SENP8 block-1 inactive and SENP8 block-2 inactive.
For N#CCCN(C(=O)COC(=O)c1ccc(Cl)nc1)c1ccc2c(c1)OCCO2 the results were SENP1 FRET inh inactive and SENP8 block-2 inactive.
Screening Oc1c(Cl)cc(Cl)cc1C=Nc1cc(C(F)(F)F)ccc1N1CCc2ccccc2C1 returned HSP90 refold inh inactive, SENP7 inh 99, SENP1 FRET inh inactive, SENP6 block inactive, SENP8 block-1 96, SENP8 block-2 inactive, SENP8 confirm 94, SENP6 confirm 96, SENP7 confirm 102, Casp3 SENP sel 95 and Luc interf 62.
For Cc1ccccc1C(=O)Nc1scc(-c2ccc(Br)cc2)c1C(=O)O the results were SENP7 inh inactive, SENP1 FRET inh inactive, SENP6 block 86, SENP8 block-1 75, SENP8 block-2 inactive, SENP8 confirm inactive, SENP6 confirm 53, SENP7 confirm inactive, Casp3 SENP sel 52 and Luc interf inactive.
Screening COc1ccc2c(c1)c(C(=O)CN1CCN(c3ccccc3)CC1)c(C)n2C returned HSP90 refold inh inactive, SENP7 inh inactive, SENP6 block inactive and SENP8 block-1 inactive.
Screening O=[N+]([O-])c1ccc(COc2ccc(CN3CCCC3)cc2)cc1 returned SENP1 FRET inh inactive and SENP8 block-2 inactive.
